pEC50: −log10 of the molar value. The source made the active and inactive calls.

The target in data set [1] is T1, Kappa-type opioid receptor (Homo sapiens, UniProt P41145). The data set can be described thus: Agonist activity at human kappa-type opioid receptor expressed in CHO-K1 cells assessed as forskolin-induced cAMP accumulation up to 10 uM after 30 mins in presence of forskolin by luminescence-based HitHunter cAMP assay. The format is functional, cell-based. In a few lines:
(§1)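 CHO-K1 cells expressing the receptor were kept at 37 °C in 5% CO2. cAMP data were normalized to vehicle and forskolin-only controls. Each compound was run in triplicate in parallel assays in ≥2 independent experiments. EC50 and Emax came from sigmoidal nonlinear regression and were averaged across experiments as mean ± SEM.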

In data set [2] the target is Delta-type opioid receptor (Homo sapiens) (UniProt P41143). The experiment in a line: Agonist activity at human delta-type opioid receptor expressed in CHO-K1 cells assessed as forskolin-induced cAMP accumulation up to 10 uM after 30 mins in presence of forskolin by luminescence-based HitHunter cAMP assay. It is filed as functional, cell-based. In a few lines:
as §1

Data set [3] deals with Mu-type opioid receptor (Homo sapiens) (UniProt P35372). The data set can be described thus: Agonist activity at human mu-type opioid receptor expressed in CHO-K1 cells assessed as forskolin-induced cAMP accumulation up to 10 uM after 30 mins in presence of forskolin by luminescence-based HitHunter cAMP assay. The format is functional, cell-based. In a few lines: as §1
Sequence of Mu-type opioid receptor (Homo sapiens) (P35372 whole entry): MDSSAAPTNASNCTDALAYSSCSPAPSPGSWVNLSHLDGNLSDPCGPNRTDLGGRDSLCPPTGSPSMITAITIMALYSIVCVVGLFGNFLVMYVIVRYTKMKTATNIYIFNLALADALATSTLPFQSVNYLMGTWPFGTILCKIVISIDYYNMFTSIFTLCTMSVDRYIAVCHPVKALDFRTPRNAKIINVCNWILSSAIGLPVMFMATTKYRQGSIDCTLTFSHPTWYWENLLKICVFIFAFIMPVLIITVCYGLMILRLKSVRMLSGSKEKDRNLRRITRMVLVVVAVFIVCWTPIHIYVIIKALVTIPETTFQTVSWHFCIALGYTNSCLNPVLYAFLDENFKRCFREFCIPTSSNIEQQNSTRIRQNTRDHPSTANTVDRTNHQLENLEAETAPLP
Data set [4] has as its target T1, Kappa-type opioid receptor. The experiment in a line: Agonist activity at human kappa-type opioid receptor expressed in CHO-K1 cells assessed as forskolin-induced cAMP accumulation after 30 mins in presence of forskolin by luminescence-based HitHunter cAMP assay. The format is functional, cell-based. Summed up: as §1
A short description of data set [5]: Metabolic stability in IGS Sprague-Dawley rat liver microsomes assessed as CYP450-mediated oxidative metabolism at 10 uM measured at 2.5 hrs in presence of NADPH by LC-MS analysis. It is filed as ADME. Summed up:
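Rat liver microsomes (0.25 mg/mL) in 50 mM potassium phosphate with 2 mM MgCl2, pH 7.4, were prewarmed to 37 °C. Compound (10 μM final) and NADPH (1 mM final) were added. Samples were quenched in MeCN with 1% formic acid containing tolbutamide, centrifuged and analysed by LCMS.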

The test system of data set [6] is Liver. The experiment in a line: Metabolic stability in IGS Sprague-Dawley rat liver microsomes at 10 uM measured at 2.5 hrs in absence of NADPH by LC-MS analysis. It is filed as ADME, microsome. In a few lines:
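Incubation used rat liver microsomes (0.25 mg/mL) in 50 mM potassium phosphate, 2 mM MgCl2, pH 7.4, at 37 °C, with 10 μM compound final and buffer in place of NADPH. Samples were quenched in MeCN/1% formic acid with tolbutamide, then quantified by LCMS.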

Data set [7] deals with Mus musculus. The experiment in a line: Analgesic activity in B6-SJL mouse assessed as increase in tail withdrawal latency at 2 mg/kg, ip measured up to 10 to 30 mins by warm water tail withdrawal assay. The format is functional, organism-based. In a few lines:
(§2)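 Adult male mice (25−35 g) were habituated to restrainers over four days. Drug or vehicle (DMSO:Tween-80:saline 2:1:7) was given ip. One-third of the tail was immersed in 50 °C water, with a 10 s cutoff. Baseline was the mean of three latencies. Readings were taken at 5–120 min. %MPE was calculated against pretreatment latency; n = 8−9 per group.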

Data set [8] has as its system Mus musculus. The data set can be described thus: Analgesic activity in sc dosed B6-SJL mouse assessed as increase in tail withdrawal latency measured 30 mins post each dose by warm water tail withdrawal assay. The format is functional. As to conditions: 0.5 h. In a few lines: (§3)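 Vehicle was DMSO:Tween-80:saline 2:1:7. Tail-withdrawal latency in 50 °C water (10 s cutoff) was recorded 30 min after each dose.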

Data set [9] relates to Mus musculus. The experiment in a line: Analgesic activity in B6-SJL mouse assessed as increase in tail withdrawal latency at 0.3 to 10 mg/kg, sc measured 30 mins post each dose by warm water tail withdrawal assay. It is filed as functional. As to conditions: 0.5 h. Summed up: as §3
For data set [10], the system named is Mus musculus. The experiment in a line: Analgesic activity in formalin-induced B6-SJL mouse pain model assessed as inhibition of nociceptive response at 2 mg/kg, ip preincubated for 10 mins followed by formalin injection measured at 10 mins. The format is functional, organism-based. In a few lines: (§4)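 Mice habituated to the test box received agonist ip in DMSO:Tween-80:saline (2:1:7). Ten min later, 20 μL of 2% formalin was injected intradermally into the right hind footpad. Video ran for 60 min, scored every 5 s (weight-bearing scale 0–3) by a blinded analyst and averaged per 5 min.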

Data set [11] concerns Mus musculus. The data set can be described thus: Analgesic activity in formalin-induced B6-SJL mouse pain model assessed as inhibition of nociceptive response at 2 mg/kg, ip preincubated for 10 mins followed by formalin injection measured at 10 mins in presence of kappa-type opioid receptor antagonist nor-BNI. The format is functional, organism-based. Summed up: (§5)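 nor-BNI (10 mg/kg, sc) was given 24 h before ip agonist (DMSO:Tween-80:saline 2:1:7). After 10 min, 20 μL of 2% formalin was injected intradermally into the right hind paw.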

Data set [12] concerns Mus musculus. The experiment in a line: Analgesic activity in formalin-induced B6-SJL mouse pain model assessed as inhibition of nociceptive response AUC at 2 mg/kg, ip preincubated for 10 mins followed by formalin injection measured up to 15 mins. It is filed as functional, organism-based. Summed up: as §4
Data set [13] concerns Mus musculus. The experiment in a line: Analgesic activity in formalin-induced B6-SJL mouse pain model assessed as inhibition of inflammatory response AUC at 2 mg/kg, ip preincubated for 10 mins followed by formalin injection measured at 15 to 60 mins. The format is functional, organism-based. In a few lines:
as §4

For data set [14], the system named is Mus musculus. The experiment in a line: Antiinflammatory activity in B6-SJL mouse assessed as reduction in formalin-induced paw edema at 2 mg/kg, ip preincubated for 10 mins followed by formalin injection measured at 60 mins. It is filed as functional, organism-based. In a few lines: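 Right hind paw height, width and depth were measured by calipers before ip drug or vehicle (DMSO:Tween-80:saline 2:1:7). Intradermal 2% formalin (20 μL) followed 10 min later, and measurements were repeated at 60 min. One-way ANOVA with Bonferroni tests; n = 7 per group.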

For data set [15], the system named is Mus musculus. The experiment in a line: Analgesic activity in formalin-induced B6-SJL mouse pain model assessed as inhibition of inflammatory response at 2 mg/kg, ip preincubated for 10 mins followed by formalin injection measured at 20 to 45 mins. The format is functional, organism-based. Summed up: as §4
Data set [16] relates to Mus musculus. The experiment in a line: Analgesic activity in formalin-induced B6-SJL mouse pain model assessed as inhibition of inflammatory response at 2 mg/kg, ip preincubated for 10 mins followed by formalin injection measured at 20 to 45 mins in presence of kappa-type opioid receptor antagonist nor-BNI. It is filed as functional, organism-based. Summed up: as §5
For data set [17], the system named is Mus musculus. The experiment in a line: Analgesic activity in formalin-induced B6-SJL mouse pain model assessed as inhibition of nociceptive response AUC at 2 mg/kg, ip preincubated for 10 mins followed by formalin injection measured up to 15 mins in presence of kappa-type opioid receptor antagonist nor-BNI. The format is functional, organism-based. Summed up: as §5

In data set [18] the test system is Mus musculus. The experiment in a line: Analgesic activity in formalin-induced B6-SJL mouse pain model assessed as inhibition of inflammatory response AUC at 2 mg/kg, ip preincubated for 10 mins followed by formalin injection measured at 15 to 60 mins in presence of kappa-type opioid receptor antagonist nor-BNI. It is filed as functional, organism-based. In a few lines: as §5

The subject of data set [19] is Mus musculus. The experiment in a line: Analgesic activity in B6-SJL mouse assessed as increase in tail withdrawal latency at 2 mg/kg, ip measured up to 5 to 30 mins by warm water tail withdrawal assay. The format is functional, organism-based. In a few lines:
as §2

Data set [20] has as its system Mus musculus. The data set can be described thus: Analgesic activity in formalin-induced B6-SJL mouse pain model assessed as inhibition of nociceptive response at 2 mg/kg, ip preincubated for 10 mins followed by formalin injection measured at 5 to 10 mins. The format is functional, organism-based. Summed up: as §4
Data set [21] deals with Mus musculus. The experiment in a line: Analgesic activity in formalin-induced B6-SJL mouse pain model assessed as inhibition of inflammatory response at 2 mg/kg, ip preincubated for 10 mins followed by formalin injection measured at 20 to 50 mins. The format is functional, organism-based. Summed up: as §4

Sequence of Delta-type opioid receptor (Homo sapiens) (P41143 whole entry): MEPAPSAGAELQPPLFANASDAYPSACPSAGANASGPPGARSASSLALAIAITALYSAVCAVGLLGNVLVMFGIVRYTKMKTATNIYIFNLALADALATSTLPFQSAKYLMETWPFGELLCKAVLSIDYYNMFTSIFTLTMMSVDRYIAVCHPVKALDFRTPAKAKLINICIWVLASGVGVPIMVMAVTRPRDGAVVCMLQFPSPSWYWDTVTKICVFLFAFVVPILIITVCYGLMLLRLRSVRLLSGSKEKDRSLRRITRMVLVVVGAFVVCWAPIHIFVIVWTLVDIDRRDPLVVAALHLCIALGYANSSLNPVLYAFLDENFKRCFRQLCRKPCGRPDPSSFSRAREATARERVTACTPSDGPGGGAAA
T1 sequence (P41145 whole entry): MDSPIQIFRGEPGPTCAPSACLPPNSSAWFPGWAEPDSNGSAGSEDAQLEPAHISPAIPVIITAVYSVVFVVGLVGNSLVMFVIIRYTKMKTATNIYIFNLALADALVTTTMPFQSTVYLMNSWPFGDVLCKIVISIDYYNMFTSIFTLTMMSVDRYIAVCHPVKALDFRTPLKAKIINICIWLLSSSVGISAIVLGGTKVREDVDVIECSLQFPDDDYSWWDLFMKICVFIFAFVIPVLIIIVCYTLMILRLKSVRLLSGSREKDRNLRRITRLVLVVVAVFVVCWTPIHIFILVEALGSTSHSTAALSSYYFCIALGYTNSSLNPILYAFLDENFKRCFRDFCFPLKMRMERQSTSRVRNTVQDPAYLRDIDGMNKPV

With `COC(=O)[C@@H]1C[C@H](O)C(=O)[C@H]2[C@@]1(C)CC[C@H]1C(=O)O[C@H](c3ccoc3)C[C@]21C`, the Emax in [1] was determined as 100%; in data set [2] it was 0%; in data set [3], 0%.

As to `COC(=O)[C@@H]1CC(=O)C(O)=C2[C@@]1(C)CC[C@H]1C(=O)O[C@H](c3ccoc3)C[C@]21C`, the negative-log EC50 (pEC50) in data set [4] was less than 5.00. Further, the Emax in data set [1] turned out to be 0%.

With `COC(=O)[C@@H]1C[C@]2(CCC(=O)O2)C(=O)[C@H]2[C@@]1(C)CC[C@H]1C(=O)O[C@H](c3ccoc3)C[C@]21C`, in data set [4], the negative-log EC50 (pEC50) is 9.22. The maximal response (Emax) came to 100% in [1], 0% in data set [2], 0% in data set [3] and 62.4% in [9]. The Stability result in data set [5] and in [6] was “Stable” in each case. Also, in [7], the outcome was Active. Also, the ED50 in data set [8] worked out at 0.759 mg/kg. The inhibition entry in [10], in data set [12], in [13], in data set [14] and in [15] was “Active” in each case. Further, the inhibition result in data set [11], in data set [16], in [17] and in data set [18] was “inactive” in each case.

With `COC(=O)[C@H]1[C@](C)([C@@H](CC(OC)OC)C(=O)OC)CC[C@H]2C(=O)O[C@H](c3ccoc3)C[C@]12C`, in [4], the pEC50 was 7.93. Also, the figures for the Emax in data set [1], in data set [2] and in data set [3] were 100%, 0% and 0%, respectively.

As to `COC(=O)[C@H]1[C@](C)([C@@H](CC=O)C(=O)OC)CC[C@H]2C(=O)O[C@H](c3ccoc3)C[C@]12C`, in [4], the negative logarithm of the EC50 (pEC50) is 7.52. For the same compound, the values for the Emax in [1], in data set [2] and in data set [3] were 100%, 0% and 0%, respectively.

Take `COC(=O)[C@@H]1CCC(=O)[C@H]2[C@@]1(C)CC[C@H]1C(=O)O[C@H](c3ccoc3)C[C@]21C`: the negative-log EC50 (pEC50) in [4] was less than 5.00. Besides, in [1], the maximum response (Emax) stood at 0%.

On to `COC(=O)[C@H]1[C@](C)([C@@H](CCOC(C)=O)C(=O)OC)CC[C@H]2C(=O)O[C@H](c3ccoc3)C[C@]12C`, for which, in data set [4], the negative-log EC50 (pEC50) was 7.89. Also, the figures for the Emax in data set [1], in [2] and in data set [3] were 100%, 0% and 0%, respectively.

As to `COC(=O)[C@H]1[C@](C)([C@@H](CC(=O)O)C(=O)OC)CC[C@H]2C(=O)O[C@H](c3ccoc3)C[C@]12C`, in data set [4], the pEC50 is less than 5.00. For the same compound, the Emax in [1] is 0%.

As to `COC(=O)[C@@H]1C[C@H](OC(C)=O)C(=O)[C@H]2[C@@]1(C)CC[C@H]1C(=O)O[C@H](c3ccoc3)C[C@]21C` [SALVINORIN A], the maximum response (Emax) worked out at 0% in data set [2], 0% in data set [3] and 100% in data set [9]. The Stability entry in [5] and in data set [6] was “Stable” each time. The outcome in data set [19] was Active. Further, in [8], the ED50 was 1.28 mg/kg. The inhibition entry in data set [20], in data set [12], in [13], in [14] and in [21] was “Active” in each case.

As for `COC(=O)[C@H]1[C@](C)([C@@H](CCO)C(=O)OC)CC[C@H]2C(=O)O[C@H](c3ccoc3)C[C@]12C`, the pEC50 in [4] was less than 5.00. The maximum response (Emax) in [1] is 0%.

Values taken from ChEMBL document CHEMBL4049431 (J Med Chem, 2017).
